From ChEMBL document CHEMBL1157704, “Potent activity against K562 cells by polyamide-seco-CBI conjugates targeting histone H4 genes” (Bioorg Med Chem, 2010)

Legend:
Format in all cases: functional
K562 [1] = experiment: Effect on HIST2H2A gene expression in human K562 cells assessed as change in mRNA transcript expression at 10 nM after 48 hrs by DNA microarray analysis relative to control
Method in brief: (§1)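 K562 CML cells (b3a2 Bcr-Abl) in standard ATCC-recommended culture, exposed once to 10 nM conjugate and harvested at 48 h. Untreated controls were also collected at 48 h. Transcripts were profiled on Human Gene 1.0 ST whole-genome oligonucleotide arrays, and each treated level was expressed relative to the untreated control, with a cutoff of at least twofold change.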

K562 [2] = experiment: Effect on HIST1H2AC gene expression in human K562 cells assessed as change in mRNA transcript expression at 10 nM after 48 hrs by DNA microarray analysis relative to control
Method in brief: (§2)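 Transcripts were profiled on Affymetrix GeneChip Human Gene 1.0 ST arrays in K562 cells treated at 10 nM. Treated cells were collected at 6, 12, 24 and 48 h; untreated controls were collected at 48 h. Transcripts changed at least twofold versus control were scored.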

K562 [3] = experiment: Effect on TRY6/PRS gene expression in human K562 cells assessed as change in mRNA transcript expression at 10 nM after 48 hrs by DNA microarray analysis relative to control
Method in brief: (§3)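 K562 CML cells (b3a2 Bcr-Abl) kept under standard culture conditions were exposed to 10 nM conjugate and harvested at 6, 12, 24 and 48 h. Untreated controls were harvested at 48 h. Whole-transcript oligonucleotide microarray profiling was done, and changes of at least twofold versus control were scored.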

K562 [4] = experiment: Effect on AMN1 gene expression in human K562 cells assessed as change in mRNA transcript expression at 10 nM after 48 hrs by DNA microarray analysis relative to control; method in brief: as §2
K562 [5] = experiment: Effect on FER gene expression in human K562 cells assessed as change in mRNA transcript expression at 10 nM after 48 hrs by DNA microarray analysis relative to control; method in brief: as §2
K562 [6] = experiment: Effect on PPP1R15A gene expression in human K562 cells assessed as change in mRNA transcript expression at 10 nM after 48 hrs by DNA microarray analysis relative to control; method in brief: as §1
K562 [7] = experiment: Effect on SASH1 gene expression in human K562 cells assessed as change in mRNA transcript expression at 10 nM after 48 hrs by DNA microarray analysis relative to control; method in brief: as §1
K562 [8] = experiment: Effect on TRIB3 gene expression in human K562 cells assessed as change in mRNA transcript expression at 10 nM after 48 hrs by DNA microarray analysis relative to control; method in brief: as §3
K562 [9] = experiment: Effect on HIST2H2AB gene expression in human K562 cells assessed as change in mRNA transcript expression at 10 nM after 48 hrs by DNA microarray analysis relative to control; method in brief: as §1
K562 [10] = experiment: Induction of apoptosis in human K562 cells assessed as late apoptotic cells at 125 nM after 48 hrs by annexin-V FITC and propidium iodide staining-based FACS analysis
Method in brief: (§4)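 K562 cells were exposed to conjugate in culture medium for 48 h, then stained with annexin V-FITC plus propidium iodide. Cell populations were quantified by flow cytometry.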

K562 [11] = experiment: Induction of apoptosis in human K562 cells assessed as non-viable necrotic cells at 125 nM after 48 hrs by annexin-V FITC and propidium iodide staining-based FACS analysis; method in brief: as §4
K562 [12] = experiment: Effect on EIF4B gene expression in human K562 cells assessed as change in mRNA transcript expression at 10 nM after 48 hrs by DNA microarray analysis relative to control; method in brief: as §2
K562 [13] = experiment: Effect on S100A4 gene expression in human K562 cells assessed as change in mRNA transcript expression at 10 nM after 48 hrs by DNA microarray analysis relative to control; method in brief: as §1
K562 [14] = experiment: Effect on EGR1 gene expression in human K562 cells assessed as change in mRNA transcript expression at 10 nM after 48 hrs by DNA microarray analysis relative to control; method in brief: as §2
K562 [15] = experiment: Induction of apoptosis in human K562 cells assessed as late apoptotic cells at 250 nM after 48 hrs by annexin-V FITC and propidium iodide staining-based FACS analysis
Method in brief: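 Treated K562 cells […] stained with Annexin V-FITC/propidium iodide. Apoptosis was scored by two-dimensional flow cytometry at a core FACS facility.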

K562 [16] = experiment: Effect on RNU5F gene expression in human K562 cells assessed as change in mRNA transcript expression at 10 nM after 48 hrs by DNA microarray analysis relative to control; method in brief: as §1
K562 [17] = experiment: Effect on PLA2G6 gene expression in human K562 cells assessed as change in mRNA transcript expression at 10 nM after 48 hrs by DNA microarray analysis relative to control; method in brief: as §1
K562 [18] = experiment: Effect on CD52 gene expression in human K562 cells assessed as change in mRNA transcript expression at 10 nM after 48 hrs by DNA microarray analysis relative to control; method in brief: as §2
K562 [19] = experiment: Effect on ITGB3 gene expression in human K562 cells assessed as change in mRNA transcript expression at 10 nM after 48 hrs by DNA microarray analysis relative to control; method in brief: as §1
K562 [20] = experiment: Effect on CREB3L1 gene expression in human K562 cells assessed as change in mRNA transcript expression at 10 nM after 48 hrs by DNA microarray analysis relative to control; method in brief: as §2
K562 [21] = experiment: Effect on LGALS12 gene expression in human K562 cells assessed as change in mRNA transcript expression at 10 nM after 48 hrs by DNA microarray analysis relative to control; method in brief: as §1
K562 [22] = experiment: Effect on NET1 gene expression in human K562 cells assessed as change in mRNA transcript expression at 10 nM after 48 hrs by DNA microarray analysis relative to control; method in brief: as §1
K562 [23] = experiment: Effect on PYROXD1 gene expression in human K562 cells assessed as change in mRNA transcript expression at 10 nM after 48 hrs by DNA microarray analysis relative to control; method in brief: as §1
K562 [24] = experiment: Effect on HIST1H3J gene expression in human K562 cells assessed as change in mRNA transcript expression at 10 nM after 48 hrs by DNA microarray analysis relative to control; method in brief: as §2
K562 [25] = experiment: Effect on BAMBI gene expression in human K562 cells assessed as change in mRNA transcript expression at 10 nM after 48 hrs by DNA microarray analysis relative to control; method in brief: as §2
K562 [26] = experiment: Effect on ARRDC3 gene expression in human K562 cells assessed as change in mRNA transcript expression at 10 nM after 48 hrs by DNA microarray analysis relative to control; method in brief: as §2
K562 [27] = experiment: Effect on HIST1H2BL gene expression in human K562 cells assessed as change in mRNA transcript expression at 10 nM after 48 hrs by DNA microarray analysis relative to control; method in brief: as §2
K562 [28] = experiment: Effect on HIST1H2A gene expression in human K562 cells assessed as change in mRNA transcript expression at 10 nM after 48 hrs by DNA microarray analysis relative to control; method in brief: as §2
K562 [29] = experiment: Effect on TOMM22 gene expression in human K562 cells assessed as change in mRNA transcript expression at 10 nM after 48 hrs by DNA microarray analysis relative to control; method in brief: as §3

CC(=O)Nc1cn(C)c(C(=O)Nc2cn(C)c(C(=O)NCCC(=O)Nc3cn(C)c(C(=O)NCCCC(=O)Nc4cc(C(=O)Nc5cn(C)c(C(=O)Nc6ccc7[nH]c(C(=O)N8CC(CCl)c9c8cc(O)c8ccccc98)cc7c6)n5)n(C)c4)n3)n2)n1 (centres undefined)
fold change (FC) (K562 [1]): >=2 | fold change (FC) (K562 [2]): >=2 | fold change (FC) (K562 [3]): >=2 | fold change (FC) (K562 [4]): >=2 | fold change (FC) (K562 [5]): >=2 | fold change (FC) (K562 [6]): >=2 | fold change (FC) (K562 [7]): >=2 | fold change (FC) (K562 [8]): >=2 | fold change (FC) (K562 [9]): >=2 | Activity (K562 [10]): 9.21% | Activity (K562 [11]): 2.07% | fold change (FC) (K562 [12]): >=2 | fold change (FC) (K562 [13]): >=2 | fold change (FC) (K562 [14]): >=2 | Activity (K562 [15]): 8.53% | fold change (FC) (K562 [16]): >=2 | fold change (FC) (K562 [17]): >=2 | fold change (FC) (K562 [18]): >=2 | fold change (FC) (K562 [19]): >=2 | fold change (FC) (K562 [20]): >=2 | fold change (FC) (K562 [21]): >=2 | fold change (FC) (K562 [22]): >=2 | fold change (FC) (K562 [23]): >=2 | fold change (FC) (K562 [24]): >=2 | fold change (FC) (K562 [25]): >=2 | fold change (FC) (K562 [26]): >=2 | fold change (FC) (K562 [27]): >=2 | fold change (FC) (K562 [28]): >=2 | fold change (FC) (K562 [29]): >=2
